{
  "source": "PubChem BioAssay AID602126",
  "about": "(Broad Institute, 2011)",
  "note": "Active and inactive are the calls of the source.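 Rule for the calls: active = compounds cutting cell ATP light whose fitted AC50 is at most double the top dose tried; inconclusive = flat moderate signal loss, or an unreliable curve fit; inactive = the rest.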",
  "data": [
    {"system": "not listed separately", "test": "ldlA[mSR-BI] cell viability loss – CellTiter-Glo luminescence, 24 h, dry powder, set 5, cytotoxicity control for SR-BI HDL uptake inhibitor project, dose response (AID 602126)", "settings": "ldlA[mSR-BI] CHO cells viability, CellTiter-Glo ATP luminescence, 24 h; at 35 µM (top of the series)", "in_short": "(§1)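 Detection: luminescence of cellular ATP via CellTiter-Glo luciferase reagent; test system: ldlA[mSR-BI] cells; read-out: IC50 of cell viability from ATP-dependent luminescence; schedule: 24 h compound exposure at 37 °C, then 10 min with detection reagent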", "values": [
      {"compound": "C[C@H](CO)N1C[C@H](C)[C@H](CN(C)S(=O)(=O)c2ccc(F)cc2)Oc2ccc(NC(=O)CCC(F)(F)F)cc2C1=O", "activity change, negative = cytotoxicity": "-2.53% (inactive)"},
      {"compound": "O=C(Nc1ccc(-c2nc3ccc(NC(=O)c4ccccc4[N+](=O)[O-])cc3[nH]2)cc1)c1ccccc1[N+](=O)[O-]", "activity change, negative = cytotoxicity": "-15.1% (inactive)"},
      {"compound": "CC(C)(C)OC(=O)N1CCc2cc(-c3noc(NC(=O)c4ccco4)n3)ccc21", "activity change, negative = cytotoxicity": "-3.91% (inactive)"},
      {"compound": "C[C@H](CO)N1C[C@H](C)[C@H](CN(C)S(=O)(=O)c2ccc(Cl)cc2)Oc2ccc(NC(=O)Cc3cn(C)c4ccccc34)cc2C1=O", "activity change, negative = cytotoxicity": "-19.4% (inactive)"},
      {"compound": "CCOC(=O)Nc1cccc(NC(=O)c2cc(OC)cc(OC)c2)c1", "activity change, negative = cytotoxicity": "-19.4% (inactive)"}
    ]},
    {"system": "ldlA[mSR-BI] CHO cells viability, CellTiter-Glo ATP luminescence, 24 h", "test": "ldlA[mSR-BI] cell viability loss – CellTiter-Glo luminescence, 24 h, dry powder, set 5, cytotoxicity control for SR-BI HDL uptake inhibitor project, dose response (AID 602126)", "settings": "not given", "in_short": "as §1", "values": [
      {"compound": "O=C(Nc1cccc(NC(=O)c2cc([N+](=O)[O-])ccc2Cl)n1)c1cc([N+](=O)[O-])ccc1Cl", "AC50": "21.9 µM"},
      {"compound": "COC(=O)N1CCc2cc(-c3csc(NC(=O)c4cc(OC)cc(OC)c4)n3)ccc21", "AC50": "> 70 µM (inactive)"},
      {"compound": "CC(C(=O)NC1CCCC1)N(C(=O)Cn1nnc(-c2ccc(Cl)c(Cl)c2)n1)C1CCCCC1", "note": "(stereo not given)", "AC50": "37 µM"},
      {"compound": "COc1cc(OC)cc(C(=O)Nc2nc(-c3ccc4c(c3)CCN4C(=O)OC(C)(C)C)cs2)c1", "AC50": "> 70 µM (inactive)"},
      {"compound": "CCC(=O)N1CCc2cc(-c3csc(NC(=O)c4cccc(OC(F)(F)F)c4)n3)ccc21", "AC50": "> 70 µM (inactive)"},
      {"compound": "CC(C(=O)NC1CCCC1)N(C(=O)Cn1nnc(-c2ccc3c(c2)OC(F)(F)O3)n1)C1CCCCC1", "note": "(stereo not given)", "AC50": "55.2 µM"},
      {"compound": "CCC(=O)N1CCc2cc(-c3csc(N(C)C(=O)c4cc(OC)cc(OC)c4)n3)ccc21", "AC50": "15.1 µM"},
      {"compound": "N#Cc1sc2nc(C3CC3)cc(-c3ccc(Cl)cc3)c2c1N", "AC50": "63.1 µM"},
      {"compound": "CS(=O)(=O)N1CCc2cc(-c3csc(NC(=O)c4ccco4)n3)ccc21", "AC50": "> 70 µM (inactive)"},
      {"compound": "COc1ccc(-c2nc(CC(=O)N(C3CCCCC3)C(C)C(=O)NC3CCCC3)cs2)cc1OC", "note": "(stereo not given)", "AC50": "67 µM"},
      {"compound": "C[C@@H]1CN([C@H](C)CO)C(=O)c2cc(NC(=O)Cc3cn(C)c4ccccc34)ccc2O[C@@H]1CN(C)S(=O)(=O)c1ccc(Cl)cc1", "AC50": "> 70 µM (inactive)"},
      {"compound": "C[C@H]1CN([C@@H](C)CO)C(=O)c2cccc(N(C)C)c2O[C@@H]1CN(C)Cc1ccc(Cl)c(Cl)c1", "AC50": "> 70 µM (inactive)"},
      {"compound": "C[C@H]1CN([C@@H](C)CO)C(=O)c2cccc(NC(=O)Nc3ccccc3)c2O[C@@H]1CN(C)Cc1ccccc1", "AC50": "> 70 µM (inactive)"},
      {"compound": "O=C(Nc1cc(C(F)(F)F)ccc1Cl)c1ccccc1NS(=O)(=O)c1ccc(Cl)cc1", "AC50": "0.285 µM"},
      {"compound": "CC(C)NC(=O)Nc1cccc2c1O[C@H](CN(C)Cc1ccc(Cl)c(Cl)c1)[C@@H](C)CN([C@@H](C)CO)C2=O", "AC50": "> 70 µM (inactive)"},
      {"compound": "CCCCCCC1CCC/C1=N\\NC(N)=S", "note": "(stereo not given)", "AC50": "2.13 µM"},
      {"compound": "O=C(Nc1ccc(Cl)cc1C(=O)c1ccc(Cl)cc1)c1cc(Br)ccc1NS(=O)(=O)c1ccc(Cl)cc1", "AC50": "4.98 µM"},
      {"compound": "C[C@H]1CN([C@@H](C)CO)C(=O)c2cc(NC(=O)Nc3ccccc3)ccc2O[C@@H]1CN(C)Cc1ccc(Cl)c(Cl)c1", "AC50": "57 µM"},
      {"compound": "C[C@H]1CN([C@@H](C)CO)C(=O)c2cccc(NC(=O)Nc3ccc(F)cc3)c2O[C@@H]1CN(C)Cc1ccc(Cl)c(Cl)c1", "AC50": "21.6 µM"},
      {"compound": "O=C(Nc1ccc(-c2nc3ccc(NC(=O)c4ccccc4)cc3[nH]2)cc1)c1ccccc1", "AC50": "2.63 µM"},
      {"compound": "O=C(Nc1ccc(-c2nc3cc(NC(=O)c4ccccc4[N+](=O)[O-])ccc3o2)cc1)c1ccccc1[N+](=O)[O-]", "AC50": "36.3 µM"},
      {"compound": "COc1ccc(-c2cc(CC(=O)N(C3CCCCC3)C(C)C(=O)NC3CCCC3)no2)cc1OC", "note": "(stereo not given)", "AC50": "> 70 µM (inactive)"},
      {"compound": "COc1cccc(-c2csc(N3CCN(C(=S)Nc4cccc(Cl)c4)CC3)n2)c1", "AC50": "51.7 µM"},
      {"compound": "C[C@H]1CN([C@@H](C)CO)C(=O)c2cc(NC(=O)Cc3cn(C)c4ccccc34)ccc2O[C@H]1CN(C)S(=O)(=O)c1ccc(Cl)cc1", "AC50": "> 70 µM (inactive)"},
      {"compound": "CCC(=O)N1CCc2cc(-c3csc(NC(=O)c4cccs4)n3)ccc21", "AC50": "64.4 µM"},
      {"compound": "COc1cc(OC)cc(C(=O)Nc2nc(-c3ccc4c(c3)CCN4C(=O)CN(C)C)cs2)c1", "AC50": "20.2 µM"},
      {"compound": "O=C(CN(C(=O)Cn1nnc(-c2ccc3c(c2)OC(F)(F)O3)n1)C1CCCCC1)NC1CCCC1", "AC50": "> 70 µM (inactive)"},
      {"compound": "C=CCN1CCc2cc(-c3csc(NC(=O)c4ccco4)n3)ccc21", "AC50": "57.7 µM"},
      {"compound": "C[C@H](CO)N1C[C@H](C)[C@@H](CN(C)S(=O)(=O)c2ccc(Cl)cc2)Oc2ccc(NC(=O)Cc3cn(C)c4ccccc34)cc2C1=O", "AC50": "> 70 µM (inactive)"},
      {"compound": "CCC(=O)N1CCc2cc(-c3csc(NC(=O)c4ccco4)n3)ccc21", "AC50": "> 70 µM (inactive)"},
      {"compound": "C[C@H](CO)N1C[C@H](C)[C@H](CN(C)S(=O)(=O)c2ccc(F)cc2)Oc2ccc(NC(=O)Cc3cn(C)c4ccccc34)cc2C1=O", "AC50": "> 70 µM (inactive)"},
      {"compound": "O=C(Nc1ccc(-c2nc3cc(NC(=O)c4ccccc4Cl)ccc3o2)cc1)c1ccccc1Cl", "AC50": "43.9 µM"},
      {"compound": "Cc1cc(C)n(CC(=O)NC2CCCc3c2cnn3-c2ccc(C)c(C)c2)n1", "note": "(stereo not given)", "AC50": "> 70 µM (inactive)"},
      {"compound": "CCC(=O)N1CCc2cc(-c3cn4ccccc4n3)ccc21", "AC50": "15.8 µM"},
      {"compound": "O=C(Nc1cc(Cl)ccc1Cl)c1cc(Cl)ccc1NS(=O)(=O)c1ccc(Cl)c([N+](=O)[O-])c1", "AC50": "17.3 µM"}
    ]}
  ]
}
